From ChEMBL document CHEMBL1949601, “γ-Carbolines: a novel class of cannabinoid agonists with high aqueous solubility and restricted CNS penetration” (Bioorg Med Chem Lett, 2012)
Values after ≈ are worked out from the molar mass of the structure shown.

Tests used:
[1] = Activity at L-Type Calcium channel at 10 uM
Rattus norvegicus [2] = assay: Toxicity in Sprague-Dawley rat carrageenan pain model assessed as hypoactivity at 0.35 to 1.4 mg/kg, sc; format: organism-based; set-up: dose 0.35-1.4 mg/kg, route subcutaneous; conditions: in vivo
Method in brief: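 Carrageenan-model rats given 0.35–1.4 mg/kg sc; hypoactivity scored 0 absent, 1 mild, 2 moderate, 3 severe; ptosis and exophthalmos also checked. n = 7; mean ± SEM; one-way ANOVA, Holm-Sidak versus vehicle.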

[3] = target: Somatostatin receptor type 4 (Homo sapiens) (UniProt P31391); assay: Activity at human SST4 receptor at 10 uM
Sequence of Somatostatin receptor type 4 (Homo sapiens) (P31391 whole entry): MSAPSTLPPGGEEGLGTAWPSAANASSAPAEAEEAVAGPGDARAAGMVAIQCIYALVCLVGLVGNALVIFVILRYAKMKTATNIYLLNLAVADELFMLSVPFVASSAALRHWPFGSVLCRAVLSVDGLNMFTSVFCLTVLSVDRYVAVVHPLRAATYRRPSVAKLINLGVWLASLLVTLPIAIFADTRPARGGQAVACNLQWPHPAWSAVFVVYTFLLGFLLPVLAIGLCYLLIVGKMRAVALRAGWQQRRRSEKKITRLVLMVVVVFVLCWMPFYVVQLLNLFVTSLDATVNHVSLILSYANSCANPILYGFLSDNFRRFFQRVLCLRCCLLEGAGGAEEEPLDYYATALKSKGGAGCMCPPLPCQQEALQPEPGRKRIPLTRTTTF

Cannabinoid receptor 2 = Cannabinoid receptor 2 (Homo sapiens, UniProt P34972); assay: Binding affinity to human CB2 receptor
[4] = target: Mitogen-activated protein kinase 1 (Mus musculus) (UniProt P63085); assay: Activity at mouse ERK2 receptor at 10 uM
[5] = target: N-formyl peptide receptor 2 (Homo sapiens) (UniProt P25090); assay: Activity at human FPRL1 receptor at 10 uM
[6] = Activity at nAChR receptor at 10 uM
Cannabinoid receptor 1 [7] = target: Cannabinoid receptor 1 (Rattus norvegicus, UniProt P20272); assay: Agonist activity at CB1 receptor in rat brain tissue; format: functional, tissue-based
MAO-A = MAO-A (Homo sapiens, UniProt P21397); assay: Activity at human MAO-A receptor at 10 uM; conditions: read-out: Activity
Mu-type opioid receptor = Mu-type opioid receptor (Homo sapiens, UniProt P35372); assay: Inhibition of human MOR
Sequence of Mu-type opioid receptor (P35372 whole entry): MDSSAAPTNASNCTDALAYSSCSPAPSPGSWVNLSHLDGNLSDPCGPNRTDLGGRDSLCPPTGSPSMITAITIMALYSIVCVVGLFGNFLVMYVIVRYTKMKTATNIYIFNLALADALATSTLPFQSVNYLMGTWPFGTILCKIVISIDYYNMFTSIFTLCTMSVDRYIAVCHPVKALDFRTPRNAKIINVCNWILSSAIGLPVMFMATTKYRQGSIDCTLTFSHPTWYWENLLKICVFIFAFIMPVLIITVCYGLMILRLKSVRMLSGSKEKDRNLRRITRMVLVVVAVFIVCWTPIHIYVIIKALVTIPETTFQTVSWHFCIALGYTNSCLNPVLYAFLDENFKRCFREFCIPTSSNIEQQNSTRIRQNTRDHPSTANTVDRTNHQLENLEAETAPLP

[8] = Ratio of drug uptake in brain to plasma of mouse; format: ADME, cell-free; conditions: read-out: BPR
Method in brief: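 Compound given sc or po; blood and brain sampled 30 or 60 min post-dose; total plasma and brain concentrations by protein precipitation (brain homogenised) and LC–MS/MS; brain values corrected for 2% blood contamination; brain/plasma ratio calculated.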

[9] = target: Beta-1 adrenergic receptor (Homo sapiens) (UniProt P08588); assay: Activity at human beta1 adrenergic receptor at 10 uM
Sequence of Beta-1 adrenergic receptor (Homo sapiens) (P08588 whole entry, looked up): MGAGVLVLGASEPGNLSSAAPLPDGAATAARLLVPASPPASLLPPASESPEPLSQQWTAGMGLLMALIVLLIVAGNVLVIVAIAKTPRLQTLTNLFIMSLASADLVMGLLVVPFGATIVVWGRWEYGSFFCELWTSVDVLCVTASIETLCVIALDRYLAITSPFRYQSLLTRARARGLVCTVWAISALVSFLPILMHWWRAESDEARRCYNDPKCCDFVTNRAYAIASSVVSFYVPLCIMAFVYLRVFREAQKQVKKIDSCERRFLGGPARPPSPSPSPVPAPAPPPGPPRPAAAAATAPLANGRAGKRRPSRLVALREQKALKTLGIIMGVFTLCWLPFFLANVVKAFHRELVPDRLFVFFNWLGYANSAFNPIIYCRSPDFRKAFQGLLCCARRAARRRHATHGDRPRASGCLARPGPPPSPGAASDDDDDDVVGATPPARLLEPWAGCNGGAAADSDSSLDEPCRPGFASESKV

[10] = target: Glucagon-like peptide 2 receptor (Homo sapiens) (UniProt O95838); assay: Activity at human GLP2 receptor at 10 uM
Sequence of Glucagon-like peptide 2 receptor (Homo sapiens) (O95838 whole entry): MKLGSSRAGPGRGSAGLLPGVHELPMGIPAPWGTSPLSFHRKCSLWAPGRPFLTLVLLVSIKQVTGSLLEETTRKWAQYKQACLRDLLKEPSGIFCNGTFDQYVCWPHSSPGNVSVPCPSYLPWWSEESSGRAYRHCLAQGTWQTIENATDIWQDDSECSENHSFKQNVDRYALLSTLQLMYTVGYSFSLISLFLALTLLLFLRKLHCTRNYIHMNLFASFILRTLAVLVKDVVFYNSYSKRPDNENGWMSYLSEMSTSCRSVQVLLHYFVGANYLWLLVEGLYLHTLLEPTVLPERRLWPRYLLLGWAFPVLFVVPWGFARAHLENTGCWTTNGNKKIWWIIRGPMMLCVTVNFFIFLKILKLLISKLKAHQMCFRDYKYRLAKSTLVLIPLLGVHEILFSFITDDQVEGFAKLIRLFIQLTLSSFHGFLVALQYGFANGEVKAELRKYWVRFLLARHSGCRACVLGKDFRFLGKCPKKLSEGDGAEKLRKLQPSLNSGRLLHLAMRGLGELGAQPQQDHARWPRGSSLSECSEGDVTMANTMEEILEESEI

[11] = target: 5-hydroxytryptamine receptor 2A (Homo sapiens) (UniProt P28223); assay: Activity at 5-HT2a receptor at 10 uM
Sequence of 5-hydroxytryptamine receptor 2A (Homo sapiens) (P28223 whole entry): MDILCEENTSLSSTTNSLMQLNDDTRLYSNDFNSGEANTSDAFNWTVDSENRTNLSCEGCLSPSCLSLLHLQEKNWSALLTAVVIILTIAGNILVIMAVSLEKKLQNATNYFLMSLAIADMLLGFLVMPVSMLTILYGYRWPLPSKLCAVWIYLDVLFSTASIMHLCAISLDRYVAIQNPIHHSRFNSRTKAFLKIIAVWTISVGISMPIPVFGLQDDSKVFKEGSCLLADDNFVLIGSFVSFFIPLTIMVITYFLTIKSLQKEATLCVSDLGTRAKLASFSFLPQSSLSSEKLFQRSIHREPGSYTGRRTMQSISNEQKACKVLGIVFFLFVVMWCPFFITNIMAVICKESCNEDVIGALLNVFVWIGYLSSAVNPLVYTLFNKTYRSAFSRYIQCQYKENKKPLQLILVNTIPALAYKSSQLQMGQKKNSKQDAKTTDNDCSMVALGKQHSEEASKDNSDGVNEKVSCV

[12] = target: Kappa-type opioid receptor (Homo sapiens, UniProt P41145); assay: Inhibition of human KOR
Cytochrome P450 2C19 = Cytochrome P450 2C19 (Homo sapiens, UniProt P33261); assay: Inhibition of CYP2C19; format: ADME
Cannabinoid receptor 1 [13] = target: T1, Cannabinoid receptor 1 (Homo sapiens, UniProt P21554); assay: Displacement of [3H]-CP55,940 from human CB1 receptor expressed in HEK293 cells; format: cell-based
T1 sequence (P21554 whole entry): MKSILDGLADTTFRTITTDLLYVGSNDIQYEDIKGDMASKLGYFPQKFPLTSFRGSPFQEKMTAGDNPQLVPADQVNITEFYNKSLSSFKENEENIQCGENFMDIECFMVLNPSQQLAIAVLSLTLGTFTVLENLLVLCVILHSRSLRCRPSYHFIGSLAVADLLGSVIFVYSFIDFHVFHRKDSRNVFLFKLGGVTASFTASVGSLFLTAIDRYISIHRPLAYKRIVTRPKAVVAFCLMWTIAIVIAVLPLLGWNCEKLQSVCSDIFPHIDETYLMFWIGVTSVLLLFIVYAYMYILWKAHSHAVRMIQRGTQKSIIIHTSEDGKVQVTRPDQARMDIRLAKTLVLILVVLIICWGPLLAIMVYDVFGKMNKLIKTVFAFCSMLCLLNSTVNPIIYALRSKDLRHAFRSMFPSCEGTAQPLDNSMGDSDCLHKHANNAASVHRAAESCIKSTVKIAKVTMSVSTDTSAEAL

[14] = target: Adenosine receptor A2a (Homo sapiens) (UniProt P29274); assay: Activity at human A2a receptor at 10 uM
[15] = target: CX3C chemokine receptor 1 (Homo sapiens) (UniProt P49238); assay: Activity at human CX3CR1 receptor at 10 uM
[16] = target: C-C chemokine receptor type 5 (Homo sapiens) (UniProt P51681); assay: Activity at human CCR5 at 10 uM
Sequence of C-C chemokine receptor type 5 (Homo sapiens) (P51681 whole entry, looked up): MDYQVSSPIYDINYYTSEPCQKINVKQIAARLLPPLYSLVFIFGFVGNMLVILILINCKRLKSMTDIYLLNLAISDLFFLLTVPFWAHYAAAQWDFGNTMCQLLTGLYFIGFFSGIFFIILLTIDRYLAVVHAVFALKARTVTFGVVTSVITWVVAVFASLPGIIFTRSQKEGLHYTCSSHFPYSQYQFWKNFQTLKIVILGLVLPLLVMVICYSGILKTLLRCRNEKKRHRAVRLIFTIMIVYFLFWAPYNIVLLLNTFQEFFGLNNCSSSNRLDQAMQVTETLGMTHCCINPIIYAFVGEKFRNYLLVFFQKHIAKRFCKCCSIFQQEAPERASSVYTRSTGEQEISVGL

[17] = target: Vasopressin V1b receptor (Homo sapiens) (UniProt P47901); assay: Activity at human V1B receptor at 10 uM
Sequence of Vasopressin V1b receptor (Homo sapiens) (P47901 whole entry): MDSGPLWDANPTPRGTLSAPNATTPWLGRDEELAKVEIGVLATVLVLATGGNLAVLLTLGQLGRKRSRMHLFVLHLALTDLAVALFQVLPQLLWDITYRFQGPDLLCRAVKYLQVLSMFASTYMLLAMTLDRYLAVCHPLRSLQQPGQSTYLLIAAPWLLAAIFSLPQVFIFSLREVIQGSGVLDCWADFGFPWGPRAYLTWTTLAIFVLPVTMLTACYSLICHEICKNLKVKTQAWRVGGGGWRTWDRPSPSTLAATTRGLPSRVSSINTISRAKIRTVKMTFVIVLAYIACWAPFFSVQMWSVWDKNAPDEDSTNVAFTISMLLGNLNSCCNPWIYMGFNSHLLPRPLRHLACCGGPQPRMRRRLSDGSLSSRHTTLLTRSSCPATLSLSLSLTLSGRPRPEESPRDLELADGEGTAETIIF

[18] = target: Pyroglutamylated RF-amide peptide receptor (Rattus norvegicus) (UniProt P83858); assay: Activity at rat GPR103 receptor at 10 uM
[19] = target: C-X-C chemokine receptor type 2 (Homo sapiens) (UniProt P25025); assay: Activity at human CXCR2 receptor at 10 uM
Sequence of C-X-C chemokine receptor type 2 (Homo sapiens) (P25025 whole entry): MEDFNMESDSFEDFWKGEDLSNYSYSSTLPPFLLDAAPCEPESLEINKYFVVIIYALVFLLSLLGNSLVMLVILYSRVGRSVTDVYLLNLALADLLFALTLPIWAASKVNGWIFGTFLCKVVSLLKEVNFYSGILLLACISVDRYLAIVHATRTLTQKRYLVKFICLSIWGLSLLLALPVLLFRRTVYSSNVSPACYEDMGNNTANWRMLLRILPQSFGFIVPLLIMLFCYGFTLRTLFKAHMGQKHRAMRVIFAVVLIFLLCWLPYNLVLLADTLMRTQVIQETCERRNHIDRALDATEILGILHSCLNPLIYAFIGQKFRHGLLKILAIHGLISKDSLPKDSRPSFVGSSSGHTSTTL

[20] = Ratio of drug uptake in brain to plasma of Sprague-Dawley rat at 1 mg/kg, sc; format: ADME, organism-based; set-up: dose 1 mg/kg, route subcutaneous; conditions: read-out: BPR
[21] = target: Prokineticin receptor 1 (Mus musculus) (UniProt Q9JKL1); assay: Activity at mouse GPR73 receptor at 10 uM
[22] = target: D(2) dopamine receptor (Homo sapiens) (UniProt P14416); assay: Activity at human dopamine2L receptor at 10 uM
[23] = Metabolic stability in human liver microsomes; format: ADME, Microsome; conditions: read-out: Stability
[24] = Aqueous solubility of the compound at pH 7.4; format: physicochemical
[25] = target: C-C chemokine receptor type 2 (Homo sapiens) (UniProt P41597); assay: Activity at human CCR2b at 10 uM
[26] = target: Delta-type opioid receptor (Homo sapiens, UniProt P41143); assay: Inhibition of human DOR
Sequence of Delta-type opioid receptor (P41143 whole entry): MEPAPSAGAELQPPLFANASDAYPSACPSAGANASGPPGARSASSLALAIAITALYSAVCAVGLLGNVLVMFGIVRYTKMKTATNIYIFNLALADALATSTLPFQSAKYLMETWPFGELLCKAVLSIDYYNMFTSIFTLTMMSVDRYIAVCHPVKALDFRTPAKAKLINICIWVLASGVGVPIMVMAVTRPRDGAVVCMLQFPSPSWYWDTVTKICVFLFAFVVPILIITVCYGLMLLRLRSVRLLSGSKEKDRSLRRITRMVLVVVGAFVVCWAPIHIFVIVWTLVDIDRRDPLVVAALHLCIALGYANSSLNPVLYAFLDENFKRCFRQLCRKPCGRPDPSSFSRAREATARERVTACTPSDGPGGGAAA

[27] = Half life in iv dosed Sprague-Dawley rat; format: ADME, organism-based; conditions: in vivo
[28] = target: Alpha-2A adrenergic receptor (Homo sapiens) (UniProt P08913); assay: Activity at human alpha2a adrenergic receptor at 10 uM
Cannabinoid receptor 1 [29] = target: T1, Cannabinoid receptor 1; assay: Agonist activity at human CB1 receptor expressed in HEK293 EBNA cells by [35S]GTPgamma binding assay; format: functional, cell-based
[30] = target: Calcitonin gene-related peptide type 1 receptor (Homo sapiens) (UniProt Q16602); assay: Activity at human CGRP receptor at 10 uM
[31] = target: Glucagon-like peptide 1 receptor (Homo sapiens) (UniProt P43220); assay: Activity at human GLP1 receptor at 10 uM
[32] = Metabolic stability in rat liver microsomes; format: ADME, Microsome; conditions: read-out: Stability
[33] = Oral bioavailability in Sprague-Dawley rat; format: ADME, organism-based; conditions: in vivo
[34] = target: Protein kinase C alpha type (Homo sapiens) (UniProt P17252); assay: Activity at human PKCalpha at 10 uM
[35] = Fraction unbound in Sprague-Dawley rat plasma at 1 mg/kg, sc; format: ADME, organism-based; set-up: dose 1 mg/kg, route subcutaneous
[36] = target: Muscarinic acetylcholine receptor M3 (Homo sapiens) (UniProt P20309); assay: Activity at human M3 receptor at 10 uM
[37] = target: fMet-Leu-Phe receptor (Homo sapiens) (UniProt P21462); assay: Activity at human FPR1 receptor at 10 uM
Rattus norvegicus [38] = assay: Volume of distribution at steady state in po dosed Sprague-Dawley rat; format: ADME, organism-based; conditions: in vivo
Cytochrome P450 2C9 = Cytochrome P450 2C9 (Homo sapiens, UniProt P11712); assay: Inhibition of CYP2C9; format: ADME
[39] = Dissociation constant, pKa of the compound; format: physicochemical
Rattus norvegicus [40] = organism: Rattus norvegicus; assay: Activity at rat GABAa receptor at 10 uM
[41] = Apparent permeability across human Caco2 cells; format: ADME, cell-based; conditions: Caco-2
Rattus norvegicus [42] = assay: Toxicity in Sprague-Dawley rat carrageenan pain model assessed as hypoactivity at […], sc; format: organism-based; conditions: in vivo
Cytochrome P450 2D6 = Cytochrome P450 2D6 (Homo sapiens, UniProt P10635); assay: Inhibition of CYP2D6; format: ADME
[43] = target: Muscarinic acetylcholine receptor M4 (Homo sapiens) (UniProt P08173); assay: Activity at human M4 receptor at 10 uM
[44] = target: Motilin receptor (Homo sapiens) (UniProt O43193); assay: Activity at human Mtl receptor at 10 uM
[45] = target: Prokineticin-2 (Rattus norvegicus) (UniProt Q8R413); assay: Activity at rat PK2 receptor at 10 uM
[46] = target: Neuromedin-K receptor (Homo sapiens) (UniProt P29371); assay: Activity at human NK3 receptor at 10 uM

CCS(=O)(=O)n1c2c(c3cc(C(=O)N4CCC(C)CC4)ccc31)CN(C1CCOCC1)CC2
Activity [1]: < 50% | Activity (Rattus norvegicus [2]): Non-toxic | Activity [3]: < 50% | Ki (Cannabinoid receptor 2): 9 nM | Activity [4]: < 50% | Activity [5]: < 50% | Activity [6]: < 50% | EC50 (Cannabinoid receptor 1 [7]): 85 nM | activity at 10 µM (MAO-A): < 50% | IC50 (Mu-type opioid receptor): > 10000 nM | Kp [8]: 0.05 | Activity [9]: < 50% | Activity [10]: < 50% | Activity [11]: < 50% | IC50 [12]: > 10000 nM | IC50 (Cytochrome P450 2C19): > 20000 nM | Ki (Cannabinoid receptor 1 [13]): 120 nM | Activity [14]: < 50% | Activity [15]: < 50% | Activity [16]: < 50% | Activity [17]: < 50% | Activity [18]: < 50% | Activity [19]: < 50% | Kp [20]: 0.07 | Activity [21]: < 50% | Activity [22]: < 50% | microsomal CLint [23]: 52 µL/min/mg | solubility [24]: 480 µg/mL (≈ 1010 µM) | Activity [25]: < 50% | IC50 [26]: > 10000 nM | half-life [27]: 37.8 min | Activity [28]: < 50% | EC50 (Cannabinoid receptor 1 [29]): 49 nM | Activity [30]: < 50% | Activity [31]: < 50% | microsomal CLint [32]: 202 µL/min/mg | bioavailability [33]: 16% | Activity [34]: < 50% | fraction unbound [35]: 0.13 | Activity [36]: < 50% | Activity [37]: < 50% | Vdss (Rattus norvegicus [38]): 1.2 L/kg | IC50 (Cytochrome P450 2C9): > 20000 nM | pKa [39]: 6.9 | Activity (Rattus norvegicus [40]): < 50% | Papp [41]: 13 ×10⁻⁶ cm/s | Activity (Rattus norvegicus [42]): Toxic | IC50 (Cytochrome P450 2D6): > 20000 nM | Activity [43]: < 50% | Activity [44]: < 50% | Activity [45]: < 50% | Activity [46]: < 50%
